In ChEMBL document CHEMBL3608272, “Design, synthesis and anticancer properties of novel oxa/azaspiro[4,5]trienones as potent apoptosis inducers through mitochondrial disruption” (2015):
Activity calls are given as the source filed them. No cut-off for these calls is given here.

Columns and labels:
MCF7 [1] = experiment: Induction of apoptosis in human MCF7 cells assessed as induction of caspase-9 activity at 1 uM incubated for 48 hrs by ELISA method relative to control; type: functional
Summary of the method: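 MCF-7 cells were treated for 48 h, pelleted, washed in PBS and lysed for 15 min. After centrifugation at 20,000 rpm for 15 min, caspase-9 activity in the supernatant was measured with a kit ELISA and expressed relative to untreated control. Mean ± SD of two experiments run in triplicate.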

MCF7 [2] = experiment: Anti-proliferative activity against human MCF7 cells incubated for 48 hrs by SRB assay; type: functional; conditions: MCF7, 48 h
Summary of the method: (§1)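 SRB assay. Cells in DMEM with 10% FBS were seeded and grown 24 h at 37 °C in CO2. Compounds were diluted from a 10 mM DMSO stock to 1, 5 and 10 µM, with DMSO at most 0.1%, and exposed 48 h. Cells were fixed with 10% TCA for 60 min at 4 °C and stained 20 min at room temperature with 0.4% SRB in 1% acetic acid. Dye was eluted with 10 mM trizma base and absorbance read at 540 nm. Run in triplicate; GI50 given as mean ± SD of three determinations.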

DU-145 = experiment: Anti-proliferative activity against human DU145 cells incubated for 48 hrs by SRB assay; type: functional; conditions: DU-145, 48 h; summary of the method: as §1
A549 = experiment: Anti-proliferative activity against human A549 cells incubated for 48 hrs by SRB assay; type: functional; conditions: A549, 48 h
HepG2 = experiment: Anti-proliferative activity against human HepG2 cells incubated for 48 hrs by SRB assay; type: functional; conditions: HepG2, 48 h; summary of the method: as §1
MCF7 [3] = experiment: Induction of cell cycle arrest in human MCF7 cells assessed as accumulation at sub G1 phase at 0.5 uM incubated for 48 hrs by propidium iodide staining based flow cytometry (reference value: 2.75%); type: functional
Summary of the method: (§2)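 MCF-7 cells were treated 48 h, harvested, washed in PBS, fixed in ice-cold 70% ethanol and stained with propidium iodide. Phase distribution was measured by flow cytometry and compared with untreated cells.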

MCF7 [4] = experiment: Induction of cell cycle arrest in human MCF7 cells assessed as accumulation at sub G1 phase at 1 uM incubated for 48 hrs by propidium iodide staining based flow cytometry (reference value: 2.75%); type: functional; summary of the method: as §2
MCF7 [5] = experiment: Induction of cell cycle arrest in human MCF7 cells assessed as accumulation at G0/G1 phase at 0.5 uM incubated for 48 hrs by propidium iodide staining based flow cytometry (reference value: 77.79%); type: functional; summary of the method: as §2
MCF7 [6] = experiment: Induction of cell cycle arrest in human MCF7 cells assessed as accumulation at G0/G1 phase at 1 uM incubated for 48 hrs by propidium iodide staining based flow cytometry (reference value: 77.79%); type: functional; summary of the method: as §2
MCF7 [7] = experiment: Induction of cell cycle arrest in human MCF7 cells assessed as accumulation at S phase at 0.5 uM incubated for 48 hrs by propidium iodide staining based flow cytometry (reference value: 0.99%); type: functional; summary of the method: as §2
MCF7 [8] = experiment: Induction of cell cycle arrest in human MCF7 cells assessed as accumulation at S phase at 1 uM incubated for 48 hrs by propidium iodide staining based flow cytometry (reference value: 0.99%); type: functional; summary of the method: as §2
MCF7 [9] = experiment: Induction of cell cycle arrest in human MCF7 cells assessed as accumulation at G2/M phase at 0.5 uM incubated for 48 hrs by propidium iodide staining based flow cytometry (reference value: 11.98%); type: functional; summary of the method: as §2
MCF7 [10] = experiment: Induction of cell cycle arrest in human MCF7 cells assessed as accumulation at G2/M phase at 1 uM incubated for 48 hrs by propidium iodide staining based flow cytometry (reference value: 11.98%); type: functional; summary of the method: as §2
MCF7 [11] = experiment: Reduction in mitochondrial membrane potential in human MCF7 cells at 0.5 and 1 uM incubated for 48 hrs by JC1 dye staining based flow cytometry; type: functional, cell-based
Summary of the method: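 MCF-7 cells (1 × 10^6 per well) in six-well plates were treated 48 h, trypsinized, washed in PBS and stained with 5 µg/mL JC-1 for 15 min at 37 °C. Cells were rinsed three times, resuspended in prewarmed medium and analysed by flow cytometry in the FL1 and FL2 channels.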

MCF7 [12] = experiment: Induction of ROS generation in human MCF7 cells at 0.5 uM incubated for 48 hrs by DCFDA dye based flow cytometry (reference value: 1.2%); type: functional
MCF7 [13] = experiment: Induction of ROS generation in human MCF7 cells at 1 uM incubated for 48 hrs by DCFDA dye based flow cytometry (reference value: 1.2%); type: functional
MCF7 [14] = experiment: Induction of apoptosis in human MCF7 cells assessed as necrotic cells levels at 0.5 uM incubated for 48 hrs by Annexin V-FITC and propidium iodide staining based flow cytometry (reference value: 0.86%); type: functional
MCF7 [15] = experiment: Induction of apoptosis in human MCF7 cells assessed as necrotic cells levels at 1 uM incubated for 48 hrs by Annexin V-FITC and propidium iodide staining based flow cytometry (reference value: 0.86%); type: functional
MCF7 [16] = experiment: Induction of apoptosis in human MCF7 cells assessed as late apoptotic cells levels at 0.5 uM incubated for 48 hrs by Annexin V-FITC and propidium iodide staining based flow cytometry (reference value: 3.08%); type: functional
MCF7 [17] = experiment: Induction of apoptosis in human MCF7 cells assessed as late apoptotic cells levels at 1 uM incubated for 48 hrs by Annexin V-FITC and propidium iodide staining based flow cytometry (reference value: 3.08%); type: functional
MCF7 [18] = experiment: Induction of apoptosis in human MCF7 cells assessed as viable cells levels at 0.5 uM incubated for 48 hrs by Annexin V-FITC and propidium iodide staining based flow cytometry (reference value: 92.5%); type: functional
MCF7 [19] = experiment: Induction of apoptosis in human MCF7 cells assessed as viable cells levels at 1 uM incubated for 48 hrs by Annexin V-FITC and propidium iodide staining based flow cytometry (reference value: 92.5%); type: functional
MCF7 [20] = experiment: Induction of apoptosis in human MCF7 cells assessed as early apoptotic cells levels at 0.5 uM incubated for 48 hrs by Annexin V-FITC and propidium iodide staining based flow cytometry (reference value: 3.57%); type: functional
MCF7 [21] = experiment: Induction of apoptosis in human MCF7 cells assessed as early apoptotic cells levels at 1 uM incubated for 48 hrs by Annexin V-FITC and propidium iodide staining based flow cytometry (reference value: 3.57%); type: functional
MCF7 [22] = experiment: Induction of apoptosis in human MCF7 cells assessed as increase in p53 protein levels at 1 uM incubated for 48 hrs by Western blot method; type: functional, cell-based
Summary of the method: (§3)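 MCF-7 cells were treated for 48 h and lysed in ice-cold RIPA buffer with PMSF, aprotinin, leupeptin, pepstatin and NaF. Protein was quantified by Bradford, and 50 µg per lane was run on 12% SDS-PAGE and transferred to PVDF. Membranes were blocked 2 h in TBST with 5% blocking powder, probed with primary antibody overnight and HRP secondary for 1 h at room temperature, then detected by chemiluminescence.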

MCF7 [23] = experiment: Induction of apoptosis in human MCF7 cells assessed as increase in p21 protein levels at 1 uM incubated for 48 hrs by Western blot method; type: functional, cell-based; summary of the method: as §3
MCF7 [24] = experiment: Induction of apoptosis in human MCF7 cells assessed as increase in p27 protein levels at 1 uM incubated for 48 hrs by Western blot method; type: functional, cell-based; summary of the method: as §3
MCF7 [25] = experiment: Induction of apoptosis in human MCF7 cells assessed as increase in Bax protein levels at 1 uM incubated for 48 hrs by Western blot method; type: functional, cell-based; summary of the method: as §3
MCF7 [26] = experiment: Induction of apoptosis in human MCF7 cells assessed as reduction in Bcl2 protein levels at 1 uM incubated for 48 hrs by Western blot method; type: functional, cell-based; summary of the method: as §3

Compound	fold change (FC) (MCF7 [1])	GI50 (MCF7 [2])	GI50 (DU-145)	GI50 (A549)	GI50 (HepG2)	Activity (MCF7 [3])	Activity (MCF7 [4])	Activity (MCF7 [5])	Activity (MCF7 [6])	Activity (MCF7 [7])	Activity (MCF7 [8])	Activity (MCF7 [9])	Activity (MCF7 [10])	inhibition (MCF7 [11])	Activity (MCF7 [12])	Activity (MCF7 [13])	Activity (MCF7 [14])	Activity (MCF7 [15])	Activity (MCF7 [16])	Activity (MCF7 [17])	also measured
COc1ccc(F)cc1C1=C(c2ccccc2)C2(C=CC(=O)C=C2)OC1=O	2	1000 nM	900 nM	4600 nM	1400 nM	2.89%	3.25%	81.44%	88.42%	1.12%	1.3%	9.63%	2.2%	Active	16.2%	57.4%	1.69%	4.77%	7.25%	24.21%	Activity (MCF7 [18]): 86.85%; Activity (MCF7 [19]): 64.39%; Activity (MCF7 [20]): 4.22%; Activity (MCF7 [21]): 6.64%; Activity (MCF7 [22]): Active; Activity (MCF7 [23]): Active; Activity (MCF7 [24]): Active; Activity (MCF7 [25]): Active; Activity (MCF7 [26]): Active
O=C1C=CC2(C=C1)OC(=O)C(c1ccc([N+](=O)[O-])cc1)=C2c1ccccc1	2	1000 nM	1900 nM	4000 nM	1500 nM	4.38%	3.69%	84.21%	89.15%	0.34%	1.75%	3.35%	0.76%	Active	30.4%	78.5%	1.96%	3.77%	6.76%	28.87%	Activity (MCF7 [18]): 85.41%; Activity (MCF7 [19]): 57.24%; Activity (MCF7 [20]): 5.87%; Activity (MCF7 [21]): 10.13%; Activity (MCF7 [22]): Active; Activity (MCF7 [23]): Active; Activity (MCF7 [24]): Active; Activity (MCF7 [25]): Active; Activity (MCF7 [26]): Active
